T cruzi growth-1: blocks T. cruzi growth in NIH3T3 culture. inhibition, % at 8.34 µM. hit rate 5.9% among 77,000. T. cruzi beta-gal in NIH3T3, GalScreen luminescence, 90 h;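 active = mean inhibition above about 93%, with at least 55% of replicates each passing it, limit read from the data, passing the limit was not always enough; inconclusive = only one of those two conditions holds; inactive = neither condition holds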
IDH1 R132H inh: blocks human IDH1 R132H reductase activity; diaphorase/resazurin fluorescence, 60 min; hit rate 0.18% among 70,000; AID 624101; inhibition, % at 10 µM; O75874; in the data active = inhibition above about 34%; inconclusive = no clear call, values can overlap the other calls; inactive = below about 11%;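 note: 0% = DMSO and 100% = no enzyme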
GASC1 inh: KDM4C (human) demethylase inhibition; inhibition, % at 12.5 µM; Q9H3R0; GST-KDM4C 2-372, H3K9me3 peptide, LANCE TR-FRET; AID 720574; hit rate 0.15% among 96,000;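 active = mean replicate inhibition above about 25%, with at least 55% of replicates also reaching it, limit read from the data, passing the limit was not always enough; inconclusive = only one of those two conditions met; inactive = neither condition met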
Target sequence (Q9H3R0 2-372 limits assumed): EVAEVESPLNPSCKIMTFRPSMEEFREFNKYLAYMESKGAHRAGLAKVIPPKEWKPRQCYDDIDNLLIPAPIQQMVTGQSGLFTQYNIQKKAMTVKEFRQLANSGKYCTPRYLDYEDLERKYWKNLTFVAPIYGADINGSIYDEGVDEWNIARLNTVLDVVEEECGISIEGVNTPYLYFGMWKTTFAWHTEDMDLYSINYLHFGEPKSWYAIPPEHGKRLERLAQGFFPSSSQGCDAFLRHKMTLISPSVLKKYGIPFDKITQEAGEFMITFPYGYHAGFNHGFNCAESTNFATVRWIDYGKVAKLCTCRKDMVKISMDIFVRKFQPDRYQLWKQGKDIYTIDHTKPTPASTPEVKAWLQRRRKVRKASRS
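System – N-terminal GST-fused human GASC-1 (KDM4C) fragment, residues 2-372 · Input – enzyme final amount 10 nM · Technique – LANCE TR-FRET, Eu antibody, ULight-streptavidin, EDTA, ex 340 nm, em 618/671 nm · Medium – HEPES buffer, pH 7.5, plus ascorbate · Incubation – enzyme reaction 30 min, then detection 60 min, both room temperature · Reagent – H3K9me3 peptide with Fe(II)/2OG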
T cruzi growth-2: inhibitors of T. cruzi proliferation; shares compounds with T cruzi growth-1; T. cruzi beta-gal in NIH3T3, GalScreen luminescence, 90 h; inhibition, % at 8.35 µM; hit rate 72% among 5,600; AID 651739;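 active = mean replicate inhibition above about 95% and at least 55% of replicates individually reaching it, limit read from the data; inconclusive = only one of the two criteria is met; inactive = neither criterion is met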
T cruzi growth-3: inhibitors of T. cruzi proliferation; shares compounds with T cruzi growth-1; T. cruzi beta-gal in NIH3T3, GalScreen luminescence, 90 h; inhibition, % at 2.09 µM; hit rate 21% among 5,600; AID 651740;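 active = mean inhibition above about 95%, with at least 55% of replicates also reaching it, limit read from the data; inconclusive = meets just one of the two conditions; inactive = meets neither condition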;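 note: plate controls were neutral control median for no effect and positive control median for full effect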
NIH3T3 tox: NIH/3T3 (mouse) viability loss | shares compounds with T cruzi growth-1 | NIH/3T3 viability, CellTiter-Glo ATP luminescence, 90 h | hit rate 14% among 5,600 | cytotoxicity (signal decrease), % at 8.35 µM;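 active = mean signal decrease across replicates above about 35% based on untreated-well scatter, with enough replicates individually passing, limit read from the data; inconclusive = no rule stated though some were filed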;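 note: 0% = median of neutral control wells and 100% = median of positive control wells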
NIH3T3 tox 2: kills mouse NIH/3T3 fibroblasts | shares compounds with T cruzi growth-1 | NIH/3T3 viability, CellTiter-Glo ATP luminescence, 90 h | inhibition, % at 24.9 µM | hit rate 56% among 5,600 | AID 651744;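 active = mean loss of cell viability signal at or above a set limit, and enough replicates individually reaching it; inconclusive = meets only the mean limit or only the replicate share; inactive = meets neither condition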;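 note: 0% = median of neutral control wells and 100% = median of positive control wells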
Numbers without * were called inactive; ? = inconclusive; / = not tested or not shown. This is one part of a sample in which hits are shown more often than they occur.

SMILES | T cruzi growth-1 | IDH1 R132H inh | GASC1 inh | T cruzi growth-2 | T cruzi growth-3 | NIH3T3 tox | NIH3T3 tox 2
O=C(Cc1cccnc1)N1CCCCN2[C@H](CO)[C@H](c3ccc(C#CC4(O)CCCC4)cc3)[C@@H]2C1 | 18 | / | -1 | / | / | / | /
O=C(Cc1ccncc1)N1CCCCN2[C@H](CO)[C@@H](c3ccc(C#CC4(O)CCCC4)cc3)[C@@H]2C1 | 105* | / | 1 | 1 | -7 | 9 | 17
COc1ccccc1OCCCn1cc(C(=O)C(C)(C)C)c2ccccc21 | / | 0 | / | / | / | / | /
COc1ccc(C#Cc2ccc([C@H]3[C@H]4CN(C(=O)Cc5ccncc5)CCCCN4[C@H]3CO)cc2)cc1 | 107* | / | 1 | 98* | -82 | 77* | 98*
Brc1cccc(CN2CCN(Cc3cccc(Br)c3)CC2)c1 | / | 0 | / | / | / | / | /
O=C(Cc1cccnc1)N1CCCCN2[C@H](CO)[C@H](c3ccc(C#CC4CCCC4)cc3)[C@H]2C1 | 100* | / | -1 | 100* | 45 | 32 | 106*
COc1ccc(-c2ccc([C@@H]3[C@H]4CN(C(=O)Cc5ccccc5)CCCCN4[C@H]3CO)cc2)cc1 | 79 | / | 0 | / | / | / | /
COc1ccc2c3c1O[C@H]1[C@@H](O)C=C[C@H]4C(C2)N(C)CCC341 (stereo not given in full) | / | 0 | / | / | / | / | /
CCN1CC2(COC(=O)c3ccccc3N3C(=O)CC(C)C3=O)CCC(OC)C34C5CC6C(OC)CC(O)(C5C6OC)C(O)(C(OC)C23)C14 (stereo not given) | / | 1 | / | / | / | / | /
COc1ccc(-c2ccc([C@@H]3[C@@H](CO)N4CCCCN(C(=O)Cc5ccccc5)C[C@@H]34)cc2)cc1 | 75 | / | -1 | / | / | / | /
Cc1ccccc1-c1ccc([C@@H]2[C@H](CO)N3CCCCN(C(=O)Cc4ccccn4)C[C@@H]23)cc1 | ? | / | -1 | 91 | 64 | 11 | 65*
Oc1ccc2c3c1OC1c4[nH]c5c(c4CC4(O)C(C2)N(CC2CC2)CCC314)CC1(O)C2Cc3ccc(O)c4c3C1(CCN2CC1CC1)C5O4 (stereo not given) | / | -6 | / | / | / | / | /
COc1ccc(C#Cc2ccc([C@H]3[C@@H](CO)N4CCCCN(C(=O)Cc5ccncc5)C[C@@H]34)cc2)cc1 | 108* | / | -2 | 105* | 69 | 41* | 64*
C/C1=C/[C@@H](C)C/C=C/[C@H]2[C@@H]3O[C@]3(C)[C@@H](C)[C@H]3[C@H](Cc4c[nH]c5ccccc45)NC(=O)[C@]32C(=O)/C=C\C(=O)[C@@H]1O | / | 0 | / | / | / | / | /
O=C(Cc1ccccn1)N1CCCCN2[C@@H](CO)[C@H](c3ccc(-c4ccc(F)cc4)cc3)[C@@H]2C1 | 101* | / | 0 | ? | 69 | -6 | 34*
O=C(Cc1ccncc1)N1CCCCN2[C@H](C1)[C@H](c1ccc(C#Cc3ccccc3F)cc1)[C@@H]2CO | 24 | / | -1 | / | / | / | /
O=C(Cc1ccccn1)N1CCCCN2[C@H](C1)[C@@H](c1ccc(-c3ccc(F)cc3)cc1)[C@@H]2CO | 46 | / | -2 | / | / | / | /
N#CC(C#N)=Cc1ccc(O)cc1 | / | 1 | / | / | / | / | /
O=C(Cc1cccnc1)N1CCCCN2[C@H](C1)[C@H](c1ccc(C#CC3CCCC3)cc1)[C@@H]2CO | 104* | / | -1 | 90 | 30 | -9 | 97*
O=C(Cc1cccnc1)N1CCCCN2[C@@H](CO)[C@@H](c3ccc(C#CC4(O)CCCC4)cc3)[C@@H]2C1 | 61 | / | 0 | / | / | / | /
COc1ccccc1OCCCn1cc(C(=O)c2ccccc2)c2ccccc21 | / | 0 | / | / | / | / | /
CO[C@H]1[C@H](O)[C@H](O[C@H]2CC[C@]3(C)C4CC[C@]5(C)C(C6=CC(=O)OC6)CC[C@]5(O)C4CC[C@@H]3C2)O[C@@H](C)[C@@H]1O (stereo not given in full) | / | 0 | / | / | / | / | /
CCCCC/C=C/C/C=C/C/C=C/C/C=C/CCCC(=O)Nc1ccc(O)cc1 | / | 0 | / | / | / | / | /
O=C(Cc1ccccc1)N1CCCCN2[C@H](CO)[C@@H](c3ccc(C#CC4(O)CCCC4)cc3)[C@H]2C1 | 88 | / | 0 | / | / | / | /
C=CC1CN2CCC3(C(=O)Nc4ccccc43)C2CC1/C(=C/OC)C(=O)OC (stereo not given) | / | 0 | / | / | / | / | /
COc1ccc(C#Cc2ccc([C@@H]3[C@@H](CO)N4CCCCN(C(=O)Cc5ccccc5)C[C@@H]34)cc2)cc1 | 111* | / | 1 | 90 | 104* | -1 | 103*

Screening data: PubChem BioAssay, Broad Institute
